Measurements gathered from unrelated publications.
Protocols differ between the studies behind these lines.

Compound	target or system	test	system	setting	endpoint	result
COc1nc(-c2cccc(-c3ccccc3)c2C)ccc1CNCCNC(=O)CCCCCCCCCCC(=O)N1CCN(CCNC(=O)c2cc3c(=O)n4cccc(C)c4nc3n(CCc3cccs3)c2=N)CC1			male Sprague-Dawley rat, plasma	intraperitoneal, 4 mg/kg	AUC(0-inf)	2450 ng·h/mL
O=C1CCC(N2C(=O)c3cccc(NCc4cn(Cc5ccc(-c6nc7cc(-c8ccccc8)ccn7c6Nc6ccc(C(=O)O)cc6)cc5)nn4)c3C2=O)C(=O)N1 (stereo not drawn)	HCT-116	cell growth or viability		72 h	CC50	193 µM
COCC(=O)N1CCC[C@H](C(=O)NCc2nc(-c3ccccc3)cs2)C1			male Sprague-Dawley rat, plasma	oral, 3 mg/kg	AUC	110 µM·h
C=C(CC(=O)OCOC(=O)OC(C)C)C(=O)O			PAMPA	10 µM, 4 h, pH 7.4	Papp	< 1 ×10⁻⁶ cm/s
CN(Cc1cn(Cc2ccc(-c3nc4cc(-c5ccccc5)ccn4c3Nc3ccc(C(=O)O)cc3)cc2)nn1)c1cccc2c1C(=O)N(C1CCC(=O)NC1=O)C2=O (stereo not drawn)	HCT-116	cell growth or viability		72 h	CC50	190 µM
COc1cccc2c(N3CCC(CCP(=O)(O)O)CC3)ncnc12	EMT6		female BALB/c, tumour	subcutaneous, 50 mg/kg, tumour-bearing	half-life	6.6 h
O=c1[nH]cc(F)c(=O)[nH]1	PC-9	cell growth or viability, CCK-8		50 µM	viability	31.9%
C[C@H]1Oc2cc(cnc2N)-c2c(nn(C)c2C#N)CN(C)C(=O)c2ccc(F)cc21			male Sprague-Dawley rat, plasma	oral, 5 mg/kg, single dose	AUC(0-t)	1780 ng·h/mL
COCC(=O)N1CCC[C@H](C(=O)NCc2nc(-c3ccc(C#N)cc3)cs2)C1			male Sprague-Dawley rat, plasma	oral, 3 mg/kg	AUC	120 µM·h
